Screening results: PubChem BioAssay, Broad Institute
CFTR F508del cor = correctors of CFTR F508del function in bronchial epithelial cells; CFBE cells, YFP halide quenching; stimulated with forskolin plus potentiator P3; % fluorescence drop versus neutral controls; activity (quench increase), % at 7.58 µM; 350,000 compounds, 0.36% hits; AID 720511;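 active = mean added fluorescence quench of at least 8% versus neutral control, with both replicates also reaching 8%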;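 note: cells transiently co-express mutant CFTR-F508del with the halide-sensitive YFP; corrector assay measuring rescue of mutant channel to the surface after 24 h compound exposure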
dFosB act-1 = mouse delta FosB homodimer activation | P13346 | 340,000 compounds, 0.99% hits | activation, % at 25 µM | purified delta FosB, TAMRA-CDK5 oligo fluorescence polarization; percent of positive-control signal above neutral wells;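 active = mean activation above about 17%, with every replicate also reaching it, limit read from the data, passing the limit was not always enough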
Target sequence (P13346 whole entry, looked up): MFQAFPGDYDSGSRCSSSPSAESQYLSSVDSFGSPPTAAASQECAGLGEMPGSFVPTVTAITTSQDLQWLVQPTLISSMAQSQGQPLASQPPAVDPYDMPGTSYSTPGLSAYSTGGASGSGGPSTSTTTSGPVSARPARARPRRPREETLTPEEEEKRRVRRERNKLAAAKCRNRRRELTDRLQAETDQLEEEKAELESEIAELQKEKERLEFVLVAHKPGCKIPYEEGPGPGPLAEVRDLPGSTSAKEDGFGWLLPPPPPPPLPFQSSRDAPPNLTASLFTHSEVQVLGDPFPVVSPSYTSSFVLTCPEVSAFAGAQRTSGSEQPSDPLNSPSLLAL
FGF22 binding = FGF22 (human) thermal shift binding. Q9HCT0. recombinant FGF22 thermal shift, SYPRO orange fluorescence; percent of sucrose octasulfate shift, DMSO zero. activity (Tm shift, normalised), % at 9.99 µM. 340,000 compounds, 1.5% hits;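 active = mean Tm shift, scaled 0 neutral to 100 positive control, at about 1.3% or above, every replicate too, limit read from the data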
Target sequence (Q9HCT0 whole entry, looked up): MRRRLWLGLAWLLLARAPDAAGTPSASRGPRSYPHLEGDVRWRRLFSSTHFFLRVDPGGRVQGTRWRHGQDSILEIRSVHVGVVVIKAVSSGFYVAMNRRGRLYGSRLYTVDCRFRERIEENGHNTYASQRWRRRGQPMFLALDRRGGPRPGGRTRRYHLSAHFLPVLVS
S100A4 inh HTS = inhibitors of human S100A4 binding to myosin IIA peptide. inhibition, % at 10.7 µM. 360,000 compounds, 0.14% hits. S100A4/TAMRA-MyoIIA peptide fluorescence polarization. P26447;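 active = mean inhibition of at least 70% across replicates, with every replicate also reaching that level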
Target sequence (P26447 whole entry, looked up): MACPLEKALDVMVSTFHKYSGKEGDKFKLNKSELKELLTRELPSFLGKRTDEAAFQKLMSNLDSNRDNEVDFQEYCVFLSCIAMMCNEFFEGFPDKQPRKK
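Material: S100A4 monomer protein | Medium: HEPES pH 7.2 with CaCl2, KCl, NaCl, DTT, Triton | Reagent: Labelled myosin peptide probe, 5 nM | Doses: One dose per compound | Times: 5 min incubation before reading | Benchmarks: Neutral control DMSO, positive control TFP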
dFosB act-2 = activators of mouse delta FosB homodimer DNA binding | shares compounds with dFosB act-1 | purified delta FosB, TAMRA-CDK5 oligo fluorescence polarization; normalised: neutral wells 0, positive control 100 | activation, % at 24.9 µM | 2,400 tested, under 10 active | AID 588690;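 active = highest replicate activation at or above 34% and every replicate reaching that threshold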;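 note: higher polarization means more probe DNA bound by delta FosB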
An asterisk follows results filed as active; ? = inconclusive; / = no result given. Most compounds without a hit are left out; they make up all but 2.2% or so of the library.

SMILES	CFTR F508del cor	dFosB act-1	FGF22 binding	S100A4 inh HTS	dFosB act-2
Cc1nn(Cc2c(Cl)cccc2Cl)c(C)c1NC(=O)c1sc2ccccc2c1Cl	/	40.5*	/	/	5.4
COc1cc(-c2ccc3oc(-c4ccsc4)cc(=O)c3c2)cc(OC)c1OC	-1.6	44.3*	0.1	-1.0	-11.6
Cc1cccn2c(=O)c3cc(C(=O)NCCc4ccccc4)c(=N)n(CCCn4ccnc4)c3nc12	/	21.8*	/	/	0.8
Cc1oc2cc(O)ccc2c(=O)c1Oc1ccc(F)cc1	-0.2	18.7*	-0.2	-5.1	3.0
O=C(CN1CCOc2ccccc21)NCc1ccc(F)cc1	0.6	-4.1	-0.1	3.8	/
Cc1ccc(N2CC(=O)N(NC(=O)Nc3ccc(Cl)c(Cl)c3)CC2=O)cc1	-1.4	?	-0.2	8.9	/
Cc1ccc(Nc2nc(Nc3ccc(C)cc3)nc(SC3=NCCS3)n2)cc1	/	25.6*	/	/	4.6
NS(=O)(=O)c1ccc(CCNC(=O)c2cc(-c3ccc(Br)cc3)nc3ccccc23)cc1	/	79.0*	/	/	0.1
COc1ccc2cc(CN(Cc3ccco3)C(=S)NCC3CCCO3)c(=O)[nH]c2c1 (configuration not stated)	1.0	-13.2	0.2	2.4	/
COc1ccc(/C=C/C(=O)NC(=S)Nc2ccc(S(N)(=O)=O)cc2)cc1OC	3.4	46.6*	0.0	-0.6	1.6
COc1ccc(NC(=O)Cn2cnc3ccccc3c2=O)cc1OC	4.4	-0.1	0.2	3.2	/
COc1ccc(C(=O)N/N=C/c2cn[nH]c2-c2ccc(OC)cc2OC)cc1	1.1	17.2*	0.2	-2.9	3.9
COc1cccc(Nc2nc(N)nc(-c3oc4ccccc4c3C)n2)c1	/	59.6*	/	/	0.4
O=c1[nH]c(/C=C/c2ccccc2[N+](=O)[O-])nc2ccccc12	/	-6.5	/	/	/
O=C(Cn1c(=O)n(CC(=O)NCc2ccccc2)c2ccccc21)NCc1ccccc1	/	24.5*	/	/	-1.1
C[C@@H](NC(=O)Cn1cnc2c(NCc3ccccc3)ncnc21)c1cccc2ccccc12	4.9	37.7*	-0.3	-1.4	-1.5
O=C(COC(=O)/C=C/c1cccc(C(F)(F)F)c1)NC(=O)NCc1ccccc1	0.6	24.5*	0.0	-3.6	1.6
O=C(CSc1nnnn1-c1ccc(Cl)cc1)NC(=O)Nc1ccc2c(c1)OCCO2	/	21.2*	/	/	6.6
CCCCCc1cc(=O)oc2c(C(CCN3CCCC(C)C3)c3cc(OC)c(OC)c(OC)c3)c(OC)cc(OC)c12 (configuration not stated)	/	19.5*	/	/	-2.0
CCOC(=O)c1cccc(NC(=O)CCS(=O)(=O)c2cccs2)c1	/	-0.5	/	/	/
CCOC(=O)Nc1ccc2c(COC(=O)CN(C)S(=O)(=O)c3ccc(C)cc3)cc(=O)oc2c1	-1.7	36.0*	-0.1	-0.8	7.5
C=CCc1cc(Cl)ccc1OCCCNC(C)C	/	1.1	/	/	/
O=C(c1cccc(S(=O)(=O)N2CCCC2)c1)N1CCCC(C(F)(F)F)C1 (configuration not stated)	1.6	10.4	-0.3	-3.6	/
COc1cc(OC)cc(-c2nnc(NC(=O)c3ccc4c(c3)OCCO4)o2)c1	0.4	25.7*	0.1	2.2	-8.3
COc1cccc(-c2cc(C(=O)Nc3nc4ccccc4s3)c3ccccc3n2)c1	/	4.2	/	/	/
SMILES	CFTR F508del cor	dFosB act-1	FGF22 binding	S100A4 inh HTS	dFosB act-2
C[C@H](O)C#Cc1cnc2c(c1)C(=O)N([C@@H](C)CO)C[C@@H](C)[C@@H](CN(C)C(=O)Cc1ccncc1)O2	-0.3	/	-0.1	2.2	/
Cc1ccc(NC(=O)Cn2cnc3c(nnn3Cc3ccc(F)cc3)c2=O)cc1	2.4	22.8*	0.2	1.8	0.5
Cc1ccc(NC(=O)c2ncn(CC(=O)NCc3ccccc3)n2)cc1C	-1.6	0.3	0.1	-2.7	/
CC(=O)Nc1ccc(NC(=O)C2CCCN(c3nnc(-n4cccc4)s3)C2)cc1 (configuration not stated)	/	30.6*	/	/	0.2
COc1cc(/C=N/NC(=O)c2cccnc2)ccc1OCC(=O)Nc1ccccc1Cl	-1.0	116.5*	43.2*	3.2	-0.4
COc1ccc(C(C)=NNC(=O)c2cccc(S(=O)(=O)N3CCCC3)c2)cc1	2.7	-6.0	0.0	-1.9	/
C[C@H](CO)N1C[C@H](C)[C@@H](CN(C)C(=O)CC2CC2)Oc2cc(-c3cccnc3)ccc2S1(=O)=O	-1.7	/	0.1	-2.1	/
CCN1CCN(c2nc(-c3ccccn3)nc3ccccc23)CC1	/	-7.8	/	/	/
COc1cc2ccccc2cc1C(=O)N(CCN(C)C)c1nc2c(F)cc(F)cc2s1	1.5	34.7*	0.0	-6.5	6.0
COC(=O)c1ccc(NC(=O)Cn2cnc3c(nnn3-c3cccc(OC)c3)c2=O)cc1	-4.0	36.8*	-0.1	-14.3	-0.2
Cc1ccc(C)c2sc(NC(=O)c3ccc(N4C(=O)CCC4=O)cc3)nc12	1.9	-7.1	0.2	-0.3	/
Cc1ccc(Cn2c(=O)n(-c3ccccc3)c(=O)c3ccc(C(=O)NCc4ccco4)cc32)cc1	-1.6	26.3*	-0.2	-0.1	7.4
COc1ccc(N(C(=O)c2snc(C(N)=O)c2N)C(C(=O)NC2CCCCC2)c2ccc(F)cc2)c(OC)c1 (configuration not stated)	-3.3	40.4*	-0.1	-1.8	-0.2
Cc1cc2oc(C(=O)Nc3nonc3C)c(C)c2cc1Cl	-0.7	46.2*	-0.2	-4.8	2.5
Cc1ccccc1-n1nnnc1SCC(=O)Nc1ccc(N2CCN(C)CC2)cc1	-0.6	-0.6	0.0	0.6	/
NS(=O)(=O)c1ccc(NC(=O)c2ccc(CSc3ccccc3)o2)cc1	1.1	34.0*	0.2	-5.1	-8.4
COc1ccccc1S(=O)(=O)N1CC[C@@H]2[C@H]1c1cc(-c3ccc(F)cc3)ccc1N(C)[C@H]2CO	0.6	/	-0.3	7.7	/
Cc1ccc(S(=O)(=O)Nc2ccc3cn[nH]c3c2)cc1	-0.6	-0.1	0.0	-3.4	/
C[C@H]1CN([C@@H](C)CO)S(=O)(=O)c2ccc(C#Cc3ccccc3)cc2O[C@H]1CN(C)C	1.2	/	-0.1	-4.2	/
CCOc1cc(/C=N/NC(=O)Cn2nc([N+](=O)[O-])cc2C)ccc1OCc1ccc(F)cc1	/	35.3*	/	/	2.2
CO[C@@H]1CN(C)C(=O)c2ccc(NS(C)(=O)=O)cc2OC[C@H](C)N(CCC(F)(F)F)C[C@H]1C	0.7	/	/	-1.9	/
COc1ccc2c3c(n(C)c2c1)[C@@H](CO)N(Cc1nccs1)CC31CCN(C)CC1	-1.0	/	-0.1	-4.5	/
COc1ccc(-n2nc(C(=O)NCC(=O)Nc3cc(OC)c(OC)c(OC)c3)c3ccccc3c2=O)cc1OC	-4.6	23.7*	-0.2	-12.3	-1.6
Cc1ccc(NC(=O)c2ncn(CC(=O)NCc3nc4ccccc4[nH]3)n2)cc1C	-1.4	46.7*	0.3	7.0	-6.8
COc1ccccc1CNc1ncnc2cc(Cl)ccc12	0.9	6.3	/	-1.7	/
